Measurements from paper PMC10286757 (Chemmedchem, 2022).

How the values were obtained:
[1] = system: Plasmodium falciparum strain 3D7; experiment: parasite lactate dehydrogenase; type: cell-based; conditions: for viability at 20 µM / IC50: Plasmodium falciparum, 3D7, 48 h; for viability at 20 µM: read-out: Pf 3D7 % cell viability at 20 μM; for antiplasmodial activity in vitro (in words): Pf 3D7, pLDH assay, low micromolar range; for IC50: read-out: Pf 3D7 IC50
[2] = HeLa cell cytotoxicity assay; type: cell-based; conditions: human, HeLa cells
Summary of the method: (§1)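 HeLa cells were seeded at 2×10^4 per well in DMEM with 10 % FBS, 2 mM L-glutamine and antibiotics, then held overnight at 37 °C in 5 % CO2. Test compound was added to a final 20 μM for 48 h. Resazurin was then added to a final 50 μM for 4 h, and resorufin fluorescence was read at Ex560/Em590. Cell-free background was subtracted and results expressed as % viability against untreated wells.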

PfCDPK4 = molecular target: T1, PfCDPK4 (Plasmodium falciparum, UniProt Q8IBS5); experiment: Kinase Glo luciferase enzyme activity assay, recombinant PfCDPK4; type: biochemical
T1 sequence (Q8IBS5 1-528): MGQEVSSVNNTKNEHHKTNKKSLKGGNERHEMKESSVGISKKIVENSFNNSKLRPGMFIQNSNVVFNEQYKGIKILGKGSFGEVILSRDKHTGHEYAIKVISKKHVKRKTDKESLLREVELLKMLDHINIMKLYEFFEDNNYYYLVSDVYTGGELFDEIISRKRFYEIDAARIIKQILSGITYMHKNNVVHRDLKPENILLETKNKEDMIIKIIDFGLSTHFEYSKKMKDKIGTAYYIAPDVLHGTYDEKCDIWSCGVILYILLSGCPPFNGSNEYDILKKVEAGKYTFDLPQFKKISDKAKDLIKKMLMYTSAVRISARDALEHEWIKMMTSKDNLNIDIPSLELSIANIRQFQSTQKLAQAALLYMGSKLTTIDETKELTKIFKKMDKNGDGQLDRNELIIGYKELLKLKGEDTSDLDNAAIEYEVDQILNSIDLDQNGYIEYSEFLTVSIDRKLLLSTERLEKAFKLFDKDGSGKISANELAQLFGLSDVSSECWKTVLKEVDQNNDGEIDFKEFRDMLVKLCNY
Summary of the method: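 Recombinant PfCDPK4 was expressed in Rosetta E. coli at 20 °C by auto-induction, then purified by IMAC and size exclusion. The enzyme was used at 180 nM with 40 μM Syntide-2 and serial inhibitor dilutions in 20 mM HEPES pH 7.5, 0.1 % BSA, 10 mM MgCl2, ±1 mM CaCl2, 1 mM EGTA. Reactions were started with 10 μM ATP and run 90 min at 30 °C. Remaining ATP was read by Kinase-Glo luminescence, with positive and DMSO controls on each plate.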

HeLa cells = experiment: HeLa cell cytotoxicity assay; type: cell-based; conditions: single concentration 20 μM
Summary of the method: as §1

Row | IC50 (PfCDPK4) | IC50 [1] | SMILES | viability at 20 µM [1] | viability at 48 h, 20 µM [2] | antiplasmodial activity in vitro (in words) [1] | cytotoxicity in vitro in HeLa cell assay (in words) (HeLa cells)
1 | 210 ± 68 nM | – | COc1ccc2cc(-c3cn(CC4CCN(C(C)=O)CC4)c4ncnc(N)c34)ccc2c1 [2 f, 1‐{4‐[(4‐Amino‐5‐(2‐methoxynaphthalen‐6‐yl)‐7H‐pyrrolo[2,3‐d]pyrimidin‐7‐yl)methyl]piperidin‐1‐yl}ethanone] | 35.3 ± 2.2% | 92.1 ± 3.1% | – | –
2 | > 2000 nM | 12.1 ± 11.4 µM | COc1ccc(-c2cn(CC3CCN(C(C)=O)CC3)c3ncnc(N)c23)cc1OC [2 j, 1‐{4‐[(4‐Amino‐5‐(3,4‐dimethoxyphenyl)‐7H‐pyrrolo[2,3‐d]pyrimidin‐7‐yl)methyl]piperidin‐1‐yl}ethanone] | 2.8 ± 3.9% | 79.3 ± 0.8% | moderate antiplasmodial activity | –
3 | – | 8.2 ± 3.1 µM | CCOc1ccc2cc(-c3cn(CCN4CCOCC4)c4ncnc(N)c34)ccc2c1 [2 m, 5‐(2‐Ethoxynaphthalen‐6‐yl)‐7‐(2‐morpholinoethyl)‐7H‐pyrrolo[2,3‐d]pyrimidin‐4‐amine] | 12 ± 2.6% | 47 ± 7% | moderate antiplasmodial activity | moderate cytotoxicity
4 | > 2000 nM | – | COc1ccc(-c2cn(CCN3CCOCC3)c3ncnc(N)c23)cc1OC [2 o, 5‐(3,4‐Dimethoxyphenyl)‐7‐(2‐morpholinoethyl)‐7H‐pyrrolo[2,3‐d]pyrimidin‐4‐amine] | 57 ± 6.6% | 88 ± 11.8% | – | –
5 | 369 ± 138 nM | 18.7 ± 0.8 µM | CCOc1ccc2cc(-c3cn(CC4CC4)c4ncnc(N)c34)ccc2c1 [2 b, 7‐(Cyclopropylmethyl)‐5‐(2‐ethoxynaphthalen‐6‐yl)‐7H‐pyrrolo[2,3‐d]pyrimidin‐4‐amine] | 24.1 ± 3.8% | 79.8 ± 3.3% | moderate antiplasmodial activity | –
6 | > 2000 nM | – | COc1ccccc1-c1cn(CC2CCN(C(C)=O)CC2)c2ncnc(N)c12 [2 i, 1‐{4‐[(4‐Amino‐5‐(2‐methoxyphenyl)‐7H‐pyrrolo[2,3‐d]pyrimidin‐7‐yl)methyl]piperidin‐1‐yl}ethanone] | 121 ± 8.6% | 93.3 ± 3.2% | – | –
7 | – | – | COc1ccc(-c2cn(Cc3ccccc3)c3ncnc(N)c23)cc1OC [2 q, 7‐Benzyl‐5‐(3,4‐dimethoxyphenyl)‐7H‐pyrrolo[2,3‐d]pyrimidin‐4‐amine] | 110 ± 4.2% | 95.4 ± 0.5% | – | –
8 | > 2000 nM | – | COc1ccccc1-c1cn(CC2CC2)c2ncnc(N)c12 [2 d, 7‐(Cyclopropylmethyl)‐5‐(2‐methoxyphenyl)‐7H‐pyrrolo[2,3‐d]pyrimidin‐4‐amine] | 107 ± 6% | 63.8 ± 1.5% | – | –
9 | – | – | COc1ccc2cc(-c3cn(CC4CC4)c4ncnc(N)c34)ccc2c1 [2 a, 7‐(Cyclopropylmethyl)‐5‐(2‐methoxynaphthalen‐6‐yl)‐7H‐pyrrolo[2,3‐d]pyrimidin‐4‐amine] | 103 ± 8% | 93.6 ± 7.1% | – | –
10 | > 2000 nM | – | CCOCCOc1ccc2cc(-c3cn(CC4CCN(C(C)=O)CC4)c4ncnc(N)c34)ccc2c1 [2 h, 1‐{4‐{[5‐(2‐(2‐Ethoxyethoxy)naphthalen‐6‐yl)‐4‐amino‐7H‐pyrrolo[2,3‐d]pyrimidin‐7‐yl]methyl}piperidin‐1‐yl}ethanone] | 62.2 ± 9% | 94.4 ± 9.3% | – | –
11 | 530 ± 185 nM | 14.2 ± 1.7 µM | CCOc1ccc2cc(-c3cn(CC4CCN(C(C)=O)CC4)c4ncnc(N)c34)ccc2c1 [2 g, 1‐{4‐[(4‐Amino‐5‐(2‐ethoxynaphthalen‐6‐yl)‐7H‐pyrrolo[2,3‐d]pyrimidin‐7‐yl)methyl]piperidin‐1‐yl}ethanone] | 9.3 ± 1.6% | 92.8 ± 5.7% | moderate antiplasmodial activity | –
12 | > 2000 nM | – | COc1ccc(-c2cn(CC3CC3)c3ncnc(N)c23)cc1OC [2 e, 7‐(Cyclopropylmethyl)‐5‐(3,4‐dimethoxyphenyl)‐7H‐pyrrolo[2,3‐d]pyrimidin‐4‐amine] | 110 ± 10.9% | 88.8 ± 0.7% | – | –
13 | > 2000 nM | – | COc1ccccc1-c1cn(CCN2CCOCC2)c2ncnc(N)c12 [2 n, 5‐(2‐Methoxyphenyl)‐7‐(2‐morpholinoethyl)‐7H‐pyrrolo[2,3‐d]pyrimidin‐4‐amine] | 95 ± 1% | 112 ± 2.8% | – | –
14 | – | – | COc1ccccc1-c1cn(CCC2CCN(C(=O)OC(C)(C)C)CC2)c2ncnc(N)c12 [2 k, tert ‐Butyl 4‐{2‐[4‐amino‐5‐(2‐methoxyphenyl)‐7H‐pyrrolo[2,3‐d]pyrimidin‐7‐yl]ethyl}piperidine‐1‐carboxylate] | 62 ± 2.1% | 78.9 ± 0.1% | – | –
15 | – | – | CCOCCOc1ccc2cc(-c3cn(CC4CC4)c4ncnc(N)c34)ccc2c1 [2 c, 5‐[2‐(2‐Ethoxyethoxy)naphthalen‐6‐yl]‐7‐(cyclopropylmethyl)‐7H‐pyrrolo[2,3‐d]pyrimidin‐4‐amine] | 93.1 ± 1.4% | 73 ± 4.1% | – | –
16 | > 2000 nM | – | COc1ccc(-c2cn(CCC3CCN(C(=O)OC(C)(C)C)CC3)c3ncnc(N)c23)cc1OC [2 l, tert ‐Butyl 4‐{2‐[4‐amino‐5‐(3,4‐dimethoxyphenyl)‐7H‐pyrrolo[2,3‐d]pyrimidin‐7‐yl]ethyl}piperidine‐1‐carboxylate] | 66.8 ± 3.9% | 82.4 ± 1.4% | – | –
17 | – | 0.015 µM | CCN(CC)CCCC(C)Nc1ccnc2cc(Cl)ccc12 (stereo not shown) [Chloroquine, reference compound] | – | – | – | –
18 | – | – | COc1ccccc1-c1cn(Cc2ccccc2)c2ncnc(N)c12 [2 p, 7‐Benzyl‐5‐(2‐methoxyphenyl)‐7H‐pyrrolo[2,3‐d]pyrimidin‐4‐amine] | 72.4 ± 13.3% | 97 ± 12.5% | – | –
